Experimental data from paper PMC3449281 (Chemistry & biology, 2012).
Entries after “also recorded” stand apart in the source; their conditions may differ.

Columns and labels:
[1] = molecular target: purified firefly luciferase (FLuc) (Photinus pyralis, UniProt P08659); experiment: Mode of inhibition; type: biochemical; conditions: IC50 shift with 1 mM D-LH2, 1 mM ATP or high CoASH
In short: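 Purified P. pyralis FLuc was run in the standard luciferase assay (10 μM ATP and D-LH2, the KM levels). Test compounds were given as 12-point titrations, 57.5 μM to 0.3 nM final. One substrate was kept at KM and the other saturating (1 mM ATP or 1 mM D-luciferin), or 500 μM CoASH was added. Fold shift = IC50 at high substrate / IC50 at KM. There were three separate tests, each in duplicate.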

miR-21 FLuc assay = experiment: miR-21 FLuc cell-based reporter gene assay; conditions: 48-hour incubation with compound
In short: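 The cell-based reporter expresses wild-type FLuc and was optimized to detect increases in FLuc signal. Cells were exposed to test compound for 48 h. Unlike the read-through assay, there was no wash step before the detection reagent was added. Concentration–response curves were recorded.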

purified RLuc = molecular target: T1, purified RLuc (Renilla reniformis, UniProt P27652); conditions: highest concentration tested = 57.5 μM
T1 sequence (P27652 1-311): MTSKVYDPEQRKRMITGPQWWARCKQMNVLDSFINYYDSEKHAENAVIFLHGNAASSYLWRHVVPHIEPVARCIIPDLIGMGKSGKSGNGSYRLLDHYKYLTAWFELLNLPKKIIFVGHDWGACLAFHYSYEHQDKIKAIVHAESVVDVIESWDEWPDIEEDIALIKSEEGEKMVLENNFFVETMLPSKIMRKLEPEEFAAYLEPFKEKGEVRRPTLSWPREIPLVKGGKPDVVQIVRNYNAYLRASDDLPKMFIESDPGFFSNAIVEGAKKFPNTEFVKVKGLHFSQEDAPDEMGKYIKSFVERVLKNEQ

Sequence of purified firefly luciferase (FLuc) (P08659 whole entry): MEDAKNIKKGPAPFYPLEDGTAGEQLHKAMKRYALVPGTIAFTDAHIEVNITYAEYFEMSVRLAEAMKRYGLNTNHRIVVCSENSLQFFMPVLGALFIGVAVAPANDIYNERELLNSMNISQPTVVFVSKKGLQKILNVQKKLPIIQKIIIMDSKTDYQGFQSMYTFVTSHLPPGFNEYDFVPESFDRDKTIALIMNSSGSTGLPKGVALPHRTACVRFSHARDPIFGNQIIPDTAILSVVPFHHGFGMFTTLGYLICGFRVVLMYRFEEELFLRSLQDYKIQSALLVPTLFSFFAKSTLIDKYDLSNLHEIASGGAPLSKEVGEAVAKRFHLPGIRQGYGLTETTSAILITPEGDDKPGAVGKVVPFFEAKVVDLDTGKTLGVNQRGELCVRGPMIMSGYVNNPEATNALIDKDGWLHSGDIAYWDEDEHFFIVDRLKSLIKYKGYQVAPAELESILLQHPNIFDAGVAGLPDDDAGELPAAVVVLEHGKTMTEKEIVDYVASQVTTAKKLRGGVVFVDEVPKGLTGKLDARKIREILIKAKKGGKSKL

## COc1ccc(-c2nc3ccccc3s2)cc1O [CID: 976322]
[1]
  Mode of inhibition (substrate competition): ATP was found to enhance inhibitor binding

## CC(C)(C)C(=O)Nc1ccc(-c2nc3ccccc3s2)cc1 [CID: 16015828]
miR-21 FLuc assay
  Effect on FLuc signal in cell-based miR-21 assay: strong activation

## O=C(Nc1ccccc1C(=O)O)c1cc(S(=O)(=O)Nc2cccc(F)c2)ccc1Cl [compound 1105141]
Purified RLuc
  Activity in RLuc assay: RLuc-active

## O=C(Nc1ccccc1C(=O)O)c1cccc(S(=O)(=O)Nc2ccc(Br)cc2)c1 [compound 1087370]
Purified RLuc
  Activity in RLuc assay: RLuc-active

## CC(=NNC(=O)c1ccccc1NC(=O)c1ccc(Cl)cc1)c1ccncc1 [CID: 16193026]
[1]
  Mode of inhibition (substrate competition): only ATP

## Cn1c(NN=Cc2cc3ccccc3nc2Cl)nc2ccccc21 [CID:4216593]
[1]
  Mode of inhibition (substrate competition): competitive with both D-LH2 and ATP; also recorded: significantly reduced by either ATP or D-LH2
